Source: PubChem BioAssay
A selection: hits, their analogues and other compounds. The true share with any hit is near 2.9%.
PRMT1 inh: PRMT1 methyltransferase inhibitors, primary screen, biochemical, fluorescence polarization. Protein arginine N-methyltransferase 1 (Homo sapiens), Q99873. recombinant PRMT1, activity-based probe fluorescence polarization. inhibition, % at 2.79 µM. 370,000 compounds, 1.3% hits;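 active = inhibition above about 21% made by adding two undisclosed values, limit read from the data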
ATG4B inh: ATG4B protease inhibitors, primary screen, biochemical, fluorescence, uHTS. Cysteine protease ATG4B (Homo sapiens), Q9Y4P1. ATG4B cleavage of LC3-PLA2, NBD-HPC fluorescence, 1 h. inhibition, % at 8.33 µM. 340,000 compounds, 0.51% hits; in the data active = inhibition above about 40%
HTRA1 inh: HTRA1 serine protease inhibitors, primary screen, biochemical, fluorescence polarization, HTS | recombinant HTRA1, FP-rhodamine activity-based probe | inhibition, % at 5.96 µM | Q92743 | 340,000 compounds, 0.5% hits; in the data active = inhibition above about 36%;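 note: 0% = enzyme with DMSO and 100% = wells lacking enzyme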
Target sequence (Q92743 whole entry, looked up): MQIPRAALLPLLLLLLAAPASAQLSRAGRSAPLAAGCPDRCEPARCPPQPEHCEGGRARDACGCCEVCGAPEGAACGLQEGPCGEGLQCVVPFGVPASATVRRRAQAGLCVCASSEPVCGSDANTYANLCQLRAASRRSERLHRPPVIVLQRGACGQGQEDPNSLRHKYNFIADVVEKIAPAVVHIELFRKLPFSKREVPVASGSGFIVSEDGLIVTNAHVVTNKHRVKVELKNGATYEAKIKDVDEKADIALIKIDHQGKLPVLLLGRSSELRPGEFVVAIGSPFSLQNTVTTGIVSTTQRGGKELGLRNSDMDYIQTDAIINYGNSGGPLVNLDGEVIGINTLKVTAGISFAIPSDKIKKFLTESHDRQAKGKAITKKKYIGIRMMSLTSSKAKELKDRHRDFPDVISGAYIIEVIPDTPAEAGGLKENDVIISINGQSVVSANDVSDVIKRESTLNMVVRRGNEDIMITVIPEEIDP
mABHD4 FP: ABHD4 inhibitors, primary screen, biochemical, fluorescence polarization, mouse; (Lyso)-N-acylphosphatidylethanolamine lipase (Mus musculus), Q8VD66; purified mABHD4, FP-Rh probe fluorescence polarization; inhibition, % at 8.92 µM; 370,000 compounds, 0.54% hits;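 active = inhibition exceeding the mean over every tested compound plus 3 SD, cut at about 30% in these data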;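 note: 0% = plate median of compound wells and 100% = S159A mutant with DMSO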
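assay system = mABHD4 protein | compound dosing = single nominal dose of 8.92 µM, 0.89% DMSO final | read-out basis = percent inhibition of probe binding, normalized to plate controls | schedule = Enzyme–compound pre-incubation 45 min, then probe 60 min, both 25 °C | detection = fluorescence polarization, excitation 525 nm, emission 598 nm, BODIPY TMR filters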
TCR-CD3 inh: inhibitors of human TCR-CD3 interaction, primary screen, biochemical, fluorescence, TAMRA-labeled TCR probe; T-cell receptor (TCR); inhibition, % at 9.4 µM; 360,000 compounds, 0.37% hits; AID 651800, 2012; in the data active = inhibition above about 19%;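 note: recombinant mutant TCR 2C K166C tagged with TAMRA read by polarization; 0% = receptor in buffer alone and 100% = receptor with positive control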
SIAE inh: human SIAE inhibitors, primary screen, biochemical, fluorescence polarization, FP-Rh probe, 1536-well HTS; 370,000 compounds, 0.69% hits; inhibition, % at 9.66 µM; Sialate O-acetylesterase (Homo sapiens), Q9HAT2; SIAE FP-Rh probe binding;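 active = inhibition above a cutoff: mean of compounds within the control limits plus 3 SD of those, cut at about 17% in these data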;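 note: 0% = plate median of compound wells and 100% = probe without SIAE protein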
PRMT1 confirm: PRMT1 methyltransferase inhibitors, confirmation, biochemical, fluorescence polarization, triplicate; inhibition, % at 2.79 µM; 3,300 compounds, 42% hits; recombinant His-PRMT1, activity-based probe fluorescence polarization; shares compounds with PRMT1 inh;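 active = mean inhibition across replicates above the hit cutoff derived for the earlier primary screen, cut at about 22% in these data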
Active calls of the source: *; nt = no result shown.

SMILES | PRMT1 inh | ATG4B inh | HTRA1 inh | mABHD4 FP | TCR-CD3 inh | SIAE inh | PRMT1 confirm
CN(CCO)c1cccc2c1S(=O)(=O)N(Cc1cn(Cc3cccc(C(F)(F)F)c3)nn1)Cc1ccccc1O2 | -2.6 | nt | nt | -1.9 | nt | 6.9 | nt
CCOC(=O)c1c(N2C(=O)C3C4C=CC(O4)C3C2=O)sc2c1CCCC2 (configuration not stated) | 82.5* | -4.2 | -11.8 | 9.6 | -2.6 | -4.1 | 56.5*
C=CCN1C(=O)[C@@H](CC(=O)N2CCN(C(=O)C3CC3)CC2)[C@]2(C(=O)OCC)CCCCC/C=C/12 | 2.2 | nt | nt | -0.9 | nt | -1.8 | nt
Cc1cc(NS(=O)(=O)c2ccc(NC(=O)CSc3nnc(-c4ccccn4)n3-c3ccccc3)cc2)nc(C)n1 | 2.7 | nt | nt | 4.0 | nt | -2.2 | nt
CC(C(=O)OCC(=O)c1ccc([N+](=O)[O-])cc1)N1C(=O)C2C3C=CC(C3)C2C1=O (configuration not stated) | 27.7* | 5.5 | 11.4 | -7.1 | -7.7 | 0.9 | 4.0
O=C(NCc1cccnc1)c1ccc2c(c1)N(Cc1ccccc1)CCS2 | 28.8* | -12.8 | 3.8 | 2.6 | 1.2 | 2.4 | 7.3
COc1ccc(Cc2c(-c3ccco3)nc3ccc(Cl)cn23)c(C)c1 | 27.3* | nt | nt | 10.2 | 2.2 | 2.6 | 14.9
CCOC(=O)[C@@]12CN(C(=O)OC(C)(C)C)CC=C1N(Cc1ccc(OC)cc1)C(=O)[C@H]2CC(=O)NCc1ccc(C)o1 | 7.5 | nt | nt | 7.0 | nt | 7.6 | nt
CCN(C(=O)COc1cccc2cccnc12)C1CCS(=O)(=O)C1 (configuration not stated) | 32.8* | -5.2 | 4.4 | 3.5 | -3.8 | 2.5 | 4.2
O=C(CN1C(=O)C2C3C=CC(C3)C2C1=O)OCC(=O)c1ccc([N+](=O)[O-])cc1 (configuration not stated) | 50.0* | -0.2 | 9.3 | 10.0 | 7.2 | 0.8 | 42.3*
Cc1[nH]n(-c2ccccc2)c(=S)c1C=NCCCN=Cc1c(C)[nH]n(-c2ccccc2)c1=S | 80.8* | -14.4 | 4.0 | 5.8 | 3.7 | 12.5 | 44.4*
COc1ccccc1/C=C1\SC(=S)N(NS(=O)(=O)c2ccc(C)cc2)C1=O | 3.5 | 19.8 | -24.5 | 1.2 | 2.7 | -11.3 | nt
COCC(=O)N[C@H]1C[C@@H]2O[C@@H](CO)CC[C@@H]2O[C@@H]1CCc1ccc(-c2ccccc2)cc1 | 2.6 | nt | nt | 4.2 | nt | -6.0 | nt
CCC[n+]1c(C)sc2c(OC)ccc(OC)c21 | 39.9* | 1.3 | 3.3 | 3.0 | 4.6 | 6.3 | 17.2
O=c1c2cc3cc(Cl)ccc3nc2ncn1N1CCCCC1 | -5.8 | nt | nt | -3.8 | nt | -5.8 | nt
COC(=O)C1CN(C2CCCC2)CCS(=O)(=O)N1Cc1cn(Cc2ccc(C)cc2)nn1 (configuration not stated) | 2.4 | nt | nt | 5.0 | nt | -1.3 | nt
CCOC(=O)N1CCN(S(=O)(=O)c2ccc(C(=O)NNc3nc4c(C)cc(C)cc4s3)cc2)CC1 | 7.4 | -4.2 | nt | 15.9 | -10.7 | 7.4 | nt
NC(=O)CCC(NC(=O)c1ccc(Cl)cc1)C(=O)O (configuration not stated) | 51.6* | 7.4 | 1.1 | 6.5 | 0.8 | 4.6 | -7.3
O=C(CCNc1ccc(F)cc1)c1cccc([N+](=O)[O-])c1 | 31.6* | 2.8 | 1.8 | 6.0 | 2.9 | 5.8 | 39.4*
Cc1ccc(/C=C/C(=O)Nc2cccc3ncccc23)o1 | 69.0* | -3.6 | 1.6 | 13.1 | -5.0 | 2.6 | 28.2*
COc1ccccc1N1C(=O)C2CC(C)=C(C)CC2C1=O (configuration not stated) | -2.0 | 1.6 | -9.9 | -2.0 | 2.4 | 2.7 | nt
CN(C(=O)[C@@H](C1CC1)[C@@H](O)c1ccc(Cl)cc1)c1ccccc1 | -0.3 | nt | nt | 3.4 | nt | 5.9 | nt
Cc1cc(S(=O)(=O)Nc2ccc(C(=O)N3CCN(c4ccccc4O)CC3)cc2)ccc1F | -1.5 | -10.6 | -6.8 | -6.2 | -6.2 | -1.8 | nt
CC(=O)N(C(C)=O)N1C(=O)c2cccc3c(N4CCOCC4)ccc(c23)C1=O | 28.2* | 2.9 | 0.8 | -2.5 | 8.0 | -0.8 | 7.1
